Measurements taken from paper PMC12207910 (European journal of pharmaceutical sciences : official …, 2024).
In brackets after ≈: the same amount, converted by molar mass. Entries after “also recorded” stand apart in the source; their conditions may differ. Non-standard residues stand in square brackets, D forms with d. Residues, ends and D or L forms follow the SMILES beside them. Dip = N[C@H](C(=O)O)C(c1ccccc1)c1ccccc1

Experiments:
[1] = test system: Escherichia coli (ATCC BAA-2452), NDM-1
[2] = test system: E. coli (ATCC 25922) and E. coli (ATCC BAA-2452); assay: Resistance development study, repeated exposure; type: cell-based; conditions: E. coli strains; 18 exposures
A. fumigatus (Af-293) [3] = assay: Kill kinetics assay; type: cell-based, Aspergillus fumigatus; conditions: after 12 h
[4] = test system: C. albicans (ATCC 60193) biofilm; assay: Antibiofilm activity, XTT assay; type: cell-based
In short: (§1)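 Fungal biofilms came from suspensions at 2×10^7 CFU/mL in RPMI medium grown 24 h at 35 °C, then washed twice with PBS. […] After washing, XTT with phenazine methosulfate was added for 1 h in the dark at 37 °C, and absorbance was read at 492 nm. Percentage decrease versus untreated wells; triplicate, replicated twice.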

[5] = test system: MRSA (ATCC BAA-1556) biofilm; assay: Antibiofilm activity, XTT assay; type: cell-based, Methicillin-resistant staphylococcus aureus
In short: (§2)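 Bacterial suspensions at 5×10^5 CFU/mL in MH broth were grown 24 h at 37 °C to form biofilms, then washed twice with PBS. […] Biofilms were rewashed, then given XTT plus phenazine methosulfate for 1 h in the dark at 37 °C, and A492 was read. Percentage decrease versus untreated wells; triplicate, run twice.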

MRSA (ATCC BAA-1556) [6] = type: cell-based, Methicillin-resistant staphylococcus aureus
C. albicans (ATCC 60193) [7] = assay: Kill kinetics assay; type: cell-based; conditions: after 12 h
[8] = test system: human red blood cells (hRBC); assay: Hemolytic activity; type: cell-based; conditions: concentration at which 50% hemolysis was observed
fungi = conditions: range over strains
[9] = test system: Clostridium difficile (ATCC 700057)
in vitro [10] = conditions: human, cell viability
[11] = test system: Staphylococcus pneumoniae (ATCC 700677), multi-drug resistant; conditions: Multi-drug resistant (Penicillin, Tetracycline, and Erythromycin)
in vitro [12] = conditions: human
MRSA (ATCC BAA-1556) [13] = assay: Kill kinetics assay; type: cell-based, Methicillin-resistant staphylococcus aureus
in vitro [14] = conditions: human; remark: listed apart in the source
[15] = test system: Enterococcus faecalis (ATCC 51575), vancomycin resistant
[16] = test system: A. fumigatus (Af-293) biofilm; assay: Antibiofilm activity, XTT assay; type: cell-based, Aspergillus fumigatus
In short: as §1

[17] = test system: human skin fibroblast cell (HeKa); conditions: 24 h, 100 μg/mL
in vitro [18] = conditions: human, cell viability; remark: listed apart in the source
in vitro [19] = conditions: human, cell viability; remark: listed apart in the source
[20] = test system: Pseudomonas aeruginosa (ATCC BAA-1744), imipenem resistant; conditions: Imipenem resistant strain
C. albicans (ATCC 60193) [21] = assay: microbe, parasite or virus in culture; type: cell-based; conditions: ATCC 60193
[22] = Calcein dye leakage assay; conditions: mammalian mimic liposomes; after 100 min; concentration not given
In short: (§3)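 Calcein-loaded LUVs were used: negatively charged ones mimic bacterial membranes and zwitterionic ones mimic mammalian membranes. They were diluted in PBS to a final lipid concentration of 40 μM and mixed 1:1 with test compound at 5, 10, 20, 30 or 50 μg/mL. Fluorescence (ex 490/em 520 nm) was read every 10 min for 100 min. Leakage was expressed relative to background and Triton X-100 lysis (100%); triplicate.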

Gram-negative bacteria = conditions: drug-resistant Gram-negative bacteria, range over strains
E. coli (ATCC BAA-2452) [23] = type: cell-based, Escherichia coli
[24] = test system: E. coli (ATCC BAA-2452) biofilm; assay: Antibiofilm activity, XTT assay; type: cell-based, Escherichia coli
In short: as §2

[25] = Calcein dye leakage assay; conditions: bacterial mimic liposomes; for calcein dye leakage: 5 μg/mL
In short: as §3

[26] = test system: Acinetobacter baumannii (ATCC BAA1605), ciprofloxacin resistant; conditions: Ciprofloxacin resistant strain
[27] = test system: Clostridium difficile (NAP1/027); conditions: Reduced susceptibility to multiple antibiotics
A. fumigatus (Af-293) [28] = assay: microbe, parasite or virus in culture; type: cell-based, Aspergillus fumigatus
[29] = test system: Enterococcus faecalis (ATCC 29212)
E. coli (ATCC BAA-2452) [30] = assay: Kill kinetics assay; type: cell-based, Escherichia coli
[31] = test system: Enterococcus faecium (ATCC 27270); assay: microbe, parasite or virus in culture; conditions: ATCC27270, read-out: MIC Enterococcus faecium (ATCC 27270)
[32] = test system: Staphylococcus pneumoniae (ATCC 49619); assay: microbe, parasite or virus in culture; conditions: ATCC49619, read-out: MIC Staphylococcus pneumoniae (ATCC 49619)

N=C(N)NCCC[C@@H]1NC(=O)[C@H](CCCNC(=N)N)NC(=O)[C@H](CCCNC(=N)N)NC(=O)[C@H](C(c2ccccc2)c2ccccc2)NC(=O)[C@H](Cc2c[nH]c3ccccc23)NC(=O)[C@H](C(c2ccccc2)c2ccccc2)NC(=O)[C@H](CCCNC(=N)N)NC1=O [3b, c[Arg-Arg-Arg-Arg-Dip-Trp-Dip]] (cyclo(RRRR[Dip]W[Dip]))
MIC Escherichia coli (ATCC BAA-2452) [1]: 12.5 µg/mL (≈ 9.94 µM) | change in MIC after repeated exposure (resistance development) [2]: no signs of resistance development; also recorded: negligible changes in the MIC values | eradication of fungal cells (A. fumigatus (Af-293) [3]; at 4× the MIC): near-complete eradication | eradication of fungal cells (A. fumigatus (Af-293) [3]; at MIC): Complete eradication was not achieved | decrease in biofilm mass ([4]; at 2× the MIC): 60–62% | decrease in biofilm mass ([4]; at MIC): 31–39% | reduction in biofilm mass ([5]; at 2× the MIC): 60–65% | reduction in biofilm mass ([5]; at MIC, vs untreated control): 40–45% | MIC CaCl2 (MRSA (ATCC BAA-1556) [6]): 1.5 µg/mL (≈ 1.19 µM) | MIC Control (MRSA (ATCC BAA-1556) [6]): 1.5 µg/mL (≈ 1.19 µM) | MIC KCl (MRSA (ATCC BAA-1556) [6]): 3.1 µg/mL (≈ 2.47 µM) | MIC MgCl2 (MRSA (ATCC BAA-1556) [6]): 3.1 µg/mL (≈ 2.47 µM) | MIC NH4Cl (MRSA (ATCC BAA-1556) [6]): 1.5 µg/mL (≈ 1.19 µM) | MIC NaCl (MRSA (ATCC BAA-1556) [6]): 3.1 µg/mL (≈ 2.47 µM) | eradication of fungal cells (C. albicans (ATCC 60193) [7]; at 4× the MIC): near-complete eradication | eradication of fungal cells (C. albicans (ATCC 60193) [7]; at MIC): Complete eradication was not achieved | HC50 [8]: 230 µg/mL | MIC (fungi): 3.1 to 12.5 µg/mL | MIC Clostridium difficile (ATCC 700057) [9]: 12.5 µg/mL (≈ 9.94 µM) | viability at 24 h, 100 μg/mL (in vitro [10]): > 70% | MIC Staphylococcus pneumoniae (ATCC 700677) [11]: 12.5 µg/mL (≈ 9.94 µM) | viability at 24 h, 50 μg/mL (in vitro [12]): 81 to 89% | viability at 24 h, 100 μg/mL (in vitro [12]): > 70% | viability at 24 h, 250 μg/mL (in vitro [12]): > 50% | time to virtually eliminate all bacterial cells (MRSA (ATCC BAA-1556) [13]; at 4× the MIC): 1 to 2 h | time to virtually eliminate all bacterial cells (MRSA (ATCC BAA-1556) [13]; at MIC): 3 to 4 h | remaining at 0.5 h, 75 μM (in vitro [14]; human plasma): ~82.4% | remaining at 12 h, 75 μM (in vitro [14]; human plasma): ~52.3% | remaining at 24 h, 75 μM (in vitro [14]; human plasma): ~44.9% | half-life at 75 μM (in vitro [14]; plasma): 780 min | MIC Enterococcus faecalis (ATCC 51575) [15]: 12.5 µg/mL (≈ 9.94 µM) | reduction in biofilm mass ([16]; at 2× the MIC): 49–56% | reduction in biofilm mass ([16]; at MIC): 31–36% | cell viability [17]: > 60% | viability at 24 h, 100 μg/mL (in vitro [18]): > 70% | viability at 24 h, 100 μg/mL (in vitro [19]): > 70% | MIC Pseudomonas aeruginosa (ATCC BAA-1744) [20]: 12.5 µg/mL (≈ 9.94 µM) | MIC CaCl2 (C. albicans (ATCC 60193) [21]): 6.2 µg/mL (≈ 4.93 µM) | MIC Control (C. albicans (ATCC 60193) [21]): 3.1 µg/mL (≈ 2.47 µM) | MIC KCl (C. albicans (ATCC 60193) [21]): 3.1 µg/mL (≈ 2.47 µM) | MIC MgCl2 (C. albicans (ATCC 60193) [21]): 3.1 µg/mL (≈ 2.47 µM) | MIC NH4Cl (C. albicans (ATCC 60193) [21]): 6.2 µg/mL (≈ 4.93 µM) | MIC NaCl (C. albicans (ATCC 60193) [21]): 3.1 µg/mL (≈ 2.47 µM) | calcein dye leakage [22]: 14.11% | MIC (Gram-negative bacteria): 12.5 to 25 µg/mL | MIC NaCl (E. coli (ATCC BAA-2452) [23]; ATCC BAA-2452): 25 µg/mL (≈ 19.9 µM) | MIC CaCl2 (E. coli (ATCC BAA-2452) [23]; E. coli (ATCC BAA-2452), CaCl2 2 mM): 12.5 µg/mL (≈ 9.94 µM) | MIC KCl (E. coli (ATCC BAA-2452) [23]; E. coli (ATCC BAA-2452), KCl […]): 12.5 µg/mL (≈ 9.94 µM) | MIC Control (E. coli (ATCC BAA-2452) [23]; E. coli (ATCC BAA-2452), MH media without salt ions or serum): 12.5 µg/mL | MIC MgCl2 (E. coli (ATCC BAA-2452) [23]; E. coli (ATCC BAA-2452), MgCl2 1 mM): 12.5 µg/mL (≈ 9.94 µM) | MIC NH4Cl (E. coli (ATCC BAA-2452) [23]; E. coli (ATCC BAA-2452), NH4Cl 6 mM): 12.5 µg/mL (≈ 9.94 µM) | reduction in biofilm mass ([24]; at 2× the MIC): 60–65% | reduction in biofilm mass ([24]; at MIC): 40–45% | calcein dye leakage ([25]; 40 min): approximately 20% | calcein dye leakage ([25]; 60 min): ~60% | incubation time to 100% dye leakage ([25]; 50 μg/mL): 60 min | MIC Acinetobacter baumannii (ATCC BAA1605) [26]: 12.5 µg/mL (≈ 9.94 µM) | MIC Clostridium difficile (NAP1/027) [27]: 6.2 µg/mL (≈ 4.93 µM) | MIC MgCl2 (A. fumigatus (Af-293) [28]; A. fumigatus (Af-293), MgCl2 1 mM): 12.5 µg/mL (≈ 9.94 µM) | MIC NaCl (A. fumigatus (Af-293) [28]; A. fumigatus (Af-293), NaCl 150 mM): 12.5 µg/mL (≈ 9.94 µM) | MIC FBS (25%) (A. fumigatus (Af-293) [28]; A. fumigatus (Af-293), fetal bovine serum 25%): 12.5 µg/mL (≈ 9.94 µM) | MIC CaCl2 (A. fumigatus (Af-293) [28]; Af-293): 6.2 µg/mL (≈ 4.93 µM) | MIC Control (A. fumigatus (Af-293) [28]; Af-293): 6.2 µg/mL (≈ 4.93 µM) | MIC KCl (A. fumigatus (Af-293) [28]; Af-293): 6.2 µg/mL (≈ 4.93 µM) | MIC NH4Cl (A. fumigatus (Af-293) [28]; Af-293): 6.2 µg/mL (≈ 4.93 µM) | MIC Enterococcus faecalis (ATCC 29212) [29]: 12.5 µg/mL (≈ 9.94 µM) | time to completely halt growth of nearly all cells (E. coli (ATCC BAA-2452) [30]; at 4× the MIC): 2 h | time to completely halt growth of nearly all cells (E. coli (ATCC BAA-2452) [30]; at MIC): 4 h

CN[C@H](CC(C)C)C(=O)N[C@H]1C(=O)N[C@@H](CC(N)=O)C(=O)N[C@H]2C(=O)N[C@H]3C(=O)N[C@H](C(=O)N[C@H](C(=O)O)c4cc(O)cc(O)c4-c4cc3ccc4O)[C@H](O)c3ccc(c(Cl)c3)Oc3cc2cc(c3O[C@@H]2O[C@H](CO)[C@@H](O)[C@H](O)[C@H]2O[C@H]2C[C@](C)(N)[C@H](O)[C@H](C)O2)Oc2ccc(cc2Cl)[C@H]1O [Vancomycin]
MIC [31]: 1.5 µg/mL (≈ 1.04 µM) | MIC [32]: 3.1 µg/mL (≈ 2.14 µM)
